KCNK3 block: human KCNK3 channel inhibition, primary screen | O14649 | CHO-KCNK3 thallium flux, FluxOR fluorescence; active compounds read low | B-score at 10 µM | 0.84% of 340,000 active | AID 602410;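 active = B-score under library mean minus 4 SD, starting fluorescence ratio at most library mean plus 5 SD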;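 note: more negative B-score means stronger inhibition of thallium flux through KCNK3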
Target sequence (O14649 whole entry, looked up): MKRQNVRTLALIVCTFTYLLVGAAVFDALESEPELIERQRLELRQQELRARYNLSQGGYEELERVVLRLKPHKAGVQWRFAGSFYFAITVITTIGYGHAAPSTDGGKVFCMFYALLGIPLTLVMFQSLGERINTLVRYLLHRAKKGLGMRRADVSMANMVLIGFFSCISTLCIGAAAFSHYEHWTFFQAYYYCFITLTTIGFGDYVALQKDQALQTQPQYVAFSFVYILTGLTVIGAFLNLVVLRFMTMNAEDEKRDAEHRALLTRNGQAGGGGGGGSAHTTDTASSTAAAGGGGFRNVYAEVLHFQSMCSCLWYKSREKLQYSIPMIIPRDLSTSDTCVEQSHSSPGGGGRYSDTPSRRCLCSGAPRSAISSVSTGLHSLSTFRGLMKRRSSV
KCNQ1 pot: potentiators or activators of human KCNQ1 potassium channel. P51787. CHO-K1 KCNQ1, thallium flux FluxOR fluorescence; active compounds read high. B-score at 10 µM. 0.35% of 310,000 active. AID 2648;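 active = fluorescence ratio B-score, a plate-corrected score, at least three library SD, with initial intensity B-score within 5 SD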
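Material: CHO-K1 cells stably expressing KCNQ1. Medium: assay buffer for compound exposure, DMSO matched across wells. Reagent: K+/Tl+ depolarizing stimulus. Compound dosing: single-concentration screen. Times: 37 °C overnight plating, 90-min dark dye load, 20-min compound pretreatment. Technique: FluxOR Tl+ flux fluorescence.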
Kir21 block: blocks the mouse Kir2.1 inward-rectifier potassium channel; P35561; 0.85% of 310,000 active; AID 1672; B-score at 10 µM; HEK293-Kir2.1, FluxOR thallium flux fluorescence; active compounds read low;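 active = fluorescence ratio B-score at or below minus 3 SD of library scores, with starting-brightness B-score within 2 SD, cut at about -4.2 in these data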;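 note: channel flux triggered by added potassium and thallium sulfate stimulus; B-score of peak minus minimum fluorescence over baseline after thallium stimulus; more negative B-score means stronger Kir2.1 block with less thallium influx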
hERG rescue: shields human hERG channel from block by proarrhythmic agents | 0.51% of 310,000 active | activation (rescue from dofetilide block), less the hit threshold, % at 10 µM | Q12809 | AID 1511 | CHO-hERG, FluxOR thallium flux, dofetilide IC70 present;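 active = activation above the mean of controls blocked by dofetilide plus 5 SD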;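 note: thallium influx through hERG after potassium depolarization seen as dye fluorescence rise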
KCNQ1 inh: human KCNQ1 channel inhibition; CHO-K1 KCNQ1, FluxOR thallium flux fluorescence; active compounds read high; B-score at 10 µM; 1.3% of 310,000 active; AID 2642;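 active = compounds whose thallium flux B-score, printed positive for inhibition, exceeds three library SD while starting fluorescence stays within three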;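 note: channel opened by potassium depolarization with thallium stimulus after 20 min compound exposure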
KCNK9 block: blocks the human KCNK9 two-pore domain potassium channel | AID 488922 | 1.2% of 310,000 active | B-score at 10 µM | Q9NPC2 | HEK293 KCNK9, FluxOR thallium flux fluorescence; active compounds read low;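 active = ratio B-score over 3 SD below the library mean, with starting fluorescence within 5 SD of its mean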;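 note: negative B-score means less thallium flux so channel inhibition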
Large screens that a line does not name were inactive. Only some compounds are listed: those with a hit (about 3.7% of all), similar ones and a draw of the others.

CN1CCN(C2CCCCC2NS(=O)(=O)c2ccccc2)CC1 (stereo unspecified)	none
CCOC(=O)c1c(NC(=O)CSc2nnnn2C)sc(CC)c1C	KCNK9 block -6.8
CC1CC(C)CN(CCOCCSc2ccc(Cl)cc2)C1 (stereo unspecified)	Kir21 block -4.5
CCCn1c(SCC(=O)N(C2CCCCC2)C2CCS(=O)(=O)C2)n[nH]c1=O (stereo unspecified)	none (no result: KCNQ1 pot, Kir21 block, hERG rescue, KCNQ1 inh, KCNK9 block)
COc1ccccc1NC(=O)CSc1c2c(nc3ccccc13)CCC2	Kir21 block -10
CC1CN(C(=O)CCn2c(=O)oc3ccccc32)CC(C)O1 (stereo unspecified)	KCNK3 block -9
CC(C)(C)n1nc2c(c1NC(=O)c1c(F)cccc1F)CS(=O)(=O)C2	none
CCN(c1ccccc1)S(=O)(=O)c1ccc(Cl)nc1	Kir21 block -4.3
Cc1ccnc(NC(=O)c2ccc(S(=O)(=O)N3CCC(C)CC3)cc2)c1	none
CCN1CCc2c(sc(NC(=O)c3ccc4ccccc4c3)c2C(N)=O)C1	KCNK9 block -6.8
CC(=O)c1ccc(-n2nncc2-c2ccc([N+](=O)[O-])cc2)cc1	hERG rescue 5.5
COc1ccc(C(=O)NCC(=O)OCC(=O)c2c(C)[nH]c3ccccc23)cc1OC	none (no result: KCNQ1 pot, Kir21 block, hERG rescue, KCNQ1 inh, KCNK9 block)
C=CCN1C(=O)/C(=C/C=C2/N(CC)c3ccc(S(=O)(=O)N(C)C)cc3N2CC)SC1=S	KCNQ1 inh 9
CCOC(=O)c1sc(NC(=O)Cc2ccc(C)cc2)nc1C	Kir21 block -4.35
CC1=NN(S(=O)(=O)c2ccc(Cl)cc2Cl)C(=O)c2ccccc2O1	Kir21 block -4.83
Cc1cc(NC(C)c2ccccc2)n2ncc(-c3ccccc3)c2n1 (stereo unspecified)	none
O=C(/C=C/c1cccc([N+](=O)[O-])c1)NCCSc1ccccc1	none
Cc1ccc(N=Cc2cc(Cl)cc(Cl)c2O)nc1	KCNQ1 pot 17, hERG rescue 5.3
CCc1cc2ccccc2nc1SCC(=O)N1CCN(C(=O)c2ccco2)CC1	Kir21 block -4.36
COc1ccccc1NC(=O)Cc1noc(CSc2cccc[n+]2[O-])n1	none
COc1ccc(C2CC(c3cccs3)=NN2C(=O)CSc2nc3c(cnn3-c3ccccc3)c(=O)[nH]2)cc1 (stereo unspecified)	KCNQ1 inh 6
CCOc1ccc(-c2cc(C(=O)OC)nc3c2c(=O)n(C)c(=O)n3C)cc1	none
COc1ccc(C(=O)Nc2ccc(Cl)cc2C(=O)NCc2ccco2)cc1	none
O=c1c2ccccc2c(C=NCCc2ccccc2)c(O)n1Cc1ccccc1	KCNQ1 inh 6
CC[C@@](C)(NS(=O)(=O)OCC(Cl)(Cl)Cl)c1ccccc1	Kir21 block -5.1
C[C@@H](C(=O)CC(=O)OC(C)(C)C)[C@@H](O)c1c(F)cccc1Cl	KCNK9 block -8.01
O=C(NCC1(c2ccccc2)CCCC1)c1ccccc1	none
CN(C)CCc1cc2c(c3c1ccc1ccccc13)OCO2	Kir21 block -11
COc1ccc(OC)c(CCNC(=O)Cn2sc3nc(C)cc(C)c3c2=O)c1	KCNQ1 inh 6 (no result: KCNK3 block)
Cc1nnc(NC(=O)C2CCCN(S(=O)(=O)c3ccccc3C(F)(F)F)C2)s1 (stereo unspecified)	hERG rescue 15
O=C(NCC1CC1)c1ccc(Nc2nc3ccc(Br)cc3[nH]2)cc1	none
CN(C(=O)CC(=O)Nc1ccc(Cl)c(Cl)c1)c1ccccc1	none
CCCCOC(=O)Cn1c(=O)n(CC(=O)OCCCC)c2ccccc21	Kir21 block -6.1
O=C(CCS(=O)(=O)c1ccc(Br)s1)NC1CCCCCC1	Kir21 block -11
Cc1ccc(SCc2ccc(C(=O)Nc3ccccc3C(=O)NC(C)C)cc2)cc1	none
C[C@H](NS(=O)(=O)OCC(Cl)(Cl)Cl)C1CC1c1ccccc1 (stereo partly specified)	KCNQ1 inh 6
Cn1c(N)c(C(=O)COC(=O)/C=C/c2ccccc2)c(=O)n(C)c1=O	none (no result: KCNQ1 pot, Kir21 block, hERG rescue, KCNQ1 inh, KCNK9 block)
Cc1ccc(-n2cc(CNCCc3cscn3)c(-c3ccc(F)cc3)n2)cc1	none
COc1ccc(OC(C)C(=O)N2CCCc3ccccc32)cc1 (stereo unspecified)	Kir21 block -4.8
CCOC(=O)CC(=O)CSc1ncnc2c1nnn2-c1ccc(OC)cc1	hERG rescue 7.0
CC12COC3(C(=O)Nc4ccccc4)CC1CCC32C (stereo unspecified)	none
CCOc1ccc(CCNC(=O)c2nccnc2C(=O)O)cc1OCC	none
Cn1c(SCc2ccc(F)cc2Cl)nc2ccccc2c1=O	KCNK3 block -8.9 (no result: KCNQ1 pot, Kir21 block, hERG rescue, KCNQ1 inh, KCNK9 block)
CCOc1cc(C(=O)Nc2ccc(S(=O)(=O)NC3=NCCCCC3)cc2)cc(Br)c1OC	none
CCN1C(=O)[C@H]2[C@@H](c3ccc(-c4ccc(Cl)c(Cl)c4)cc3)N[C@@](Cc3ccccc3)(C(=O)OC)[C@H]2C1=O	none
CCN(CC(=O)Nc1c(F)cccc1F)C(=O)c1cccc(S(=O)(=O)N(C)c2ccccc2)c1	none
COC(=O)c1ccccc1NC(=O)COC(=O)c1ccccc1N=Nc1ccc(N(C)C)cc1	none
CC(C)c1ccc(/C=C/C(=O)NC(=S)Nc2ccc(CN3CCOCC3)cc2)cc1	KCNQ1 inh 9
CC(C)OC(=O)/C(=C/c1ccc2c(c1)c1ccccc1n2C)NC(=O)c1ccccc1	KCNK9 block -7.6
CCOC(=O)CC[C@H](NC(=O)Cn1cnc2c(SC)nc(N)nc21)C(=O)OCC	none (no result: KCNQ1 pot, Kir21 block, hERG rescue, KCNQ1 inh, KCNK9 block)
O=C(c1c[nH]c2ccccc12)N1CCOCC1	none
Cc1ccc(NC(=O)COc2coc(CN3CCN(c4ccccc4)CC3)cc2=O)cc1	none
COc1cccc(Oc2ccc(C(F)(F)F)cc2NC(=O)c2cccc(F)c2)c1	none
COc1ccc(-c2[nH]c(-c3ccc(C(=O)O)cc3)nc2-c2ccccc2)cc1	none
O=C(CN1CCN(S(=O)(=O)c2ccccc2)CC1)Nc1ccc(Cl)c([N+](=O)[O-])c1	none
O=S(=O)(NCc1csc(-c2cccnc2)n1)c1ccc(Br)cc1	Kir21 block -7.73
N#C/C(=C(/O)c1ccc2c(c1)OCO2)c1nc2cc(C(F)(F)F)ccc2s1	KCNQ1 inh 11
CC(C)(C)NC(=O)C(=O)NNC(=O)COc1ccc(Br)cc1	KCNQ1 pot 8, hERG rescue 5.1
COc1ccc(-c2c(C#N)c(SCc3c(C)noc3C)nc3c2C(=O)CC(C)(C)C3)cc1	none
c1csc(-c2nc(N3CCOCC3)c3ccccc3n2)c1	none
CC(C)N1CCc2c(sc(NC(=O)c3ccc(S(=O)(=O)N4CCc5ccccc54)cc3)c2C(N)=O)C1	KCNQ1 inh 17
CCOC(=O)c1sc2ncnc(NCc3ccco3)c2c1C	KCNQ1 pot 37, hERG rescue 16
